Measurements from different studies.
Each line is one published result; the experiments were not run side by side.
Cell line: PC-3
Read-out: cell growth or viability

`COc1cc(CNC(=O)C[C@H](C)CCC=C(C)C)ccc1OCc1cn(-c2ccc(Cl)cc2)nn1` has an inhibition of 28% (SRB; 10 µM).
The inhibition of `COc1ccc(C(=O)/C=C/c2c(F)cccc2Cl)cc1S(N)(=O)=O` is reported as 81% (SRB; 10 µM).
The inhibition of `COc1cccc(NC(=O)CN2C(=O)/C(=C/c3cccs3)SC2=S)c1` is reported as 7.28% (MTT; 10 µM).
With `O=C(Nc1cccc(Cc2ccccc2)c1)C1CCCN(C(=O)c2cccc(-c3ccco3)c2)C1` (stereo not drawn) the inhibition was 0% (WST-1; 100 µM).
The inhibition of `O=C(CN1C(=O)/C(=C/c2ccc(Cl)cc2)SC1=S)Nc1ccccc1` is reported as 32.3% (MTT; 10 µM).
For `CC(=O)c1cccc(NC(=O)C2CCCN(C(=O)c3cc(C(F)(F)F)cc(C(F)(F)F)c3)C2)c1` (stereo not drawn), the inhibition was 0% (WST-1; 100 µM).
`O=C(CN1C(=O)/C(=C/c2ccc([N+](=O)[O-])cc2)SC1=S)Nc1ccccc1` gave an inhibition of 16.6% (MTT; 10 µM).
With `COc1ccc(C(=O)/C=C/c2cccc(Br)c2)cc1S(N)(=O)=O` the inhibition was 135% (SRB; 10 µM).
For `COC(=O)c1cccc(NC(=O)C2CCCN(C(=O)c3cc(C(F)(F)F)cc(C(F)(F)F)c3)C2)c1` (stereo not drawn), the inhibition was 0% (WST-1; 100 µM).
`COc1ccc(C(=O)/C=C/c2cccc3ccccc23)cc1S(N)(=O)=O` gave an inhibition of 87% (SRB; 10 µM).
`O=C(Nc1cccc(S(=O)(=O)N2CCCC2)c1)C1CCCN(C(=O)c2cc(C(F)(F)F)cc(C(F)(F)F)c2)C1` (stereo not drawn) gave an inhibition of 0% (WST-1; 100 µM).
The inhibition of `O=C(CN1C(=O)/C(=C/c2cccc(F)c2)SC1=S)Nc1ccccc1` is reported as 18.9% (MTT; 10 µM).
With `O=C(Nc1cccc(-c2ccco2)c1)C1CCCN(C(=O)c2cc(C(F)(F)F)cc(C(F)(F)F)c2)C1` (stereo not drawn) the inhibition was 0% (WST-1; 100 µM).
The inhibition of `COc1ccccc1/C=C/C(=O)c1ccc(OC)c(S(N)(=O)=O)c1` is reported as 52% (SRB; 10 µM).
`O=C(CN1C(=O)/C(=C/c2ccc(F)cc2)SC1=S)Nc1ccccc1` has an inhibition of 27.7% (MTT; 10 µM).
